Screens deposited in PubChem BioAssay by The Scripps Research Institute Molecular Screening Center.
5HT1E ag – activates the human 5-HT1E serotonin receptor; activation, % at 6 µM; P28566; AID 574; CHO 5-HT1E Ga15 NFAT-bla reporter, FRET; 0% DMSO wells, 100% control agonist wells; 65,000 compounds, 0.69% hits;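 active = activation above a set limit, the screen-wide mean activation plus 3 SD, cut at about 8.5% in these data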;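 also: 100% = positive control agonist at 1 µM giving full maximal response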
S1P1 ag pot – activates or potentiates agonism at human S1P1 receptor; P21453; S1P1 CRE-bla cells, forskolin, beta-lactamase FRET, potentiator mode; S1P1 agonist co-added at EC20, 2 nM; 100% = saturating reference agonist, 0% = basal; activation, % at 9.5 µM; 56,000 compounds, 0.57% hits; AID 449;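 active = activation above a cutoff set at the mean activation of all tested compounds plus 3 SD, cut at about 54% in these data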;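 also: forskolin at 4 µM as EC80 and the EC20 agonist is SEW2871; 100% = SEW2871 at its EC100 plus forskolin at EC80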
Target sequence (P21453 whole entry, looked up): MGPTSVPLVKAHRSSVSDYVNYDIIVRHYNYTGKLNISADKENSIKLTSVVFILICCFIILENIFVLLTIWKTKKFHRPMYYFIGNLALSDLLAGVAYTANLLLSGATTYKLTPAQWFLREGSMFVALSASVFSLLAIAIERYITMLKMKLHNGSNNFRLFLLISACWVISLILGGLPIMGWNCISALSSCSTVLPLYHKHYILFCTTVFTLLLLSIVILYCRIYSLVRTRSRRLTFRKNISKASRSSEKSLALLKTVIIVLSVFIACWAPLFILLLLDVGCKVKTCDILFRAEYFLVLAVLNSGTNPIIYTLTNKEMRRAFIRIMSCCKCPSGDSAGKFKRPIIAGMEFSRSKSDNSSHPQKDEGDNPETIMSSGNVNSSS
5HT1E antag – antagonists of human 5-HT1E serotonin receptor | P28566 | CHO 5-HT1E Ga15 NFAT-bla reporter, FRET, antagonist | inhibition, % at 6 µM | 65,000 compounds, 0.99% hits | AID 571;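 active = inhibition above a set limit, the mean inhibition across every tested compound plus 3 SD, cut at about 29% in these data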;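 also: signal is the 460 over 535 nm emission ratio of beta-lactamase substrate; 0% = agonist plus DMSO wells and 100% = wells without agonist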
5HT1a antag – blocks the human serotonin 5-HT1a receptor; P08908; CHO 5-HT1a Ga15 NFAT-bla reporter, antagonist mode; inhibition, % at 10 µM; 62,000 compounds, 0.68% hits;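 active = inhibition above the mean of all tested compounds plus 3 SD, cut at about 43% in these data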;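 also: receptor stimulated by 5-CT agonist at 100 nM near EC80; beta-lactamase reporter measured by ratiometric fluorescence of a cleavable substrate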
S1P3 ag – S1P3 (human) receptor agonism. S1P3 NFAT-BLA reporter cells, FRET ratio; relative to 1 µM S1P, basal subtracted. activation, % at 4.5 µM. Q99500. AID 373. 60,000 compounds, 0.1% hits;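 active = activation above the screen-wide mean plus 3 SD, cut at about 4.5% in these data, passing the limit was not always enough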
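Assay system: stable CHO line with human S1P3, Gα16, NFAT-BLA reporter; Detection: FRET β-lactamase substrate fluorescence, excitation 405 nm, 460/535 nm emission ratio, background-subtracted; Read-out: percent activation versus median 1 µM S1P response, basal-subtracted, per plate; Incubation: cells plated overnight, compound 4 h 37 °C, substrate 2 h RT.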
5HT1a ag – activates the human 5-HT1a serotonin receptor | AID 567 | activation, % at 10 µM | 65,000 compounds, 0.56% hits | P08908 | CHO 5-HT1a Ga15 NFAT-bla reporter, FRET ratio; 0% basal, 100% maximal reference agonist;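 active = activation above the screen-wide mean activation plus 3 SD, cut at about 19% in these data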;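 also: 0% = DMSO wells and 100% = 5-CT at EC100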
Active calls of the source: *; . = no result given. In the library only some 3% were active in any assay of this set; here they are far more common.

SMILES	5HT1E ag	S1P1 ag pot	5HT1E antag	5HT1a antag	S1P3 ag	5HT1a ag
COc1ccc(N2CCN(c3ncnc4c3cnn4-c3ccc(C)cc3C)CC2)cc1	0.1	15.2	-3.4	3.1	-2.0	-1.2
Cc1cc(NC(=O)CSc2nc3ccccc3c(=O)n2C2CCCC2)no1	0.7	.	65.3*	58.1*	0.1	0.3
CCCSc1nc(N2CCOCC2)c2c(c1C#N)CCCC2	0.9	59.3	7.8	.	23.2*	0.3
C=CCN1CCN(C(c2cc(OC)ccc2OC)c2nnnn2CC2CCCO2)CC1 (centres undefined)	-1.2	10.8	7.0	14.6	0.4	-2.8
Brc1ccc(C2=Nn3c(nnc3-c3cccnc3)SC2)s1	0.4	6.2	2.4	-15.0	-0.2	-2.3
CNC(=O)C1CC(=O)N(Cc2ccc3c(c2)OCO3)C(=Nc2ccc(OC)cc2)S1 (centres undefined)	-0.9	-5.1	12.8	16.3	-1.5	-3.4
CCn1c(SCC(=O)c2ccc(OC)cc2)nnc1C(C)NC(=O)c1ccc(OC)cc1 (centres undefined)	-0.8	.	6.5	6.7	-1.1	0.7
COC(=O)c1ccccc1NC(=O)CSc1nc(-c2ccco2)cc(C(F)(F)F)n1	-1.3	7.5	50.1*	27.9	-2.0	-1.8
O=C(CCc1nc(-c2ccccc2F)no1)NCCc1ccccc1Cl	14.7*	-5.4	-17.7	4.0	-0.8	-1.8
CCOc1ccccc1OCCCCCc1c(C)n[nH]c1C	-1.0	88.8*	4.9	19.8	0.3	-0.2
CCCc1nnc2n1N=C(c1ccc(OC)c(OC)c1)CS2	0.3	-2.5	63.2*	21.6	0.6	0.3
CCN(CC)c1ccc(C2Nc3cccc4cccc(c34)N2)c(O)c1	-1.7	1.8	32.3*	.	-0.8	-6.7
Cc1cc(C(=O)CSc2nnc(C3COc4ccccc4O3)n2C)c(C)n1-c1ccc(F)cc1 (centres undefined)	0.0	28.8	29.6*	27.5	3.9	-3.4
COc1ccccc1-c1nnc(Nc2nc3c(OC)cccc3s2)o1	0.6	-28.2	52.9*	51.1*	-1.4	-4.9
CN(C)S(=O)(=O)N1CCC(c2ccc(F)cc2)C(COc2ccc3c(c2)OCO3)C1 (centres undefined)	-0.7	-11.8	9.0	47.2*	-1.5	-0.6
CCOC(=O)C1CCCN(C(=O)c2cc3c(-c4cccc(OC)c4)nn(C)c3s2)C1 (centres undefined)	1.2	-10.4	25.6	15.9	-1.0	-1.9
COc1cccc(-c2nn(C)c3sc(C(=O)NCc4ccccn4)cc23)c1	-1.0	-14.2	42.0*	19.7	-1.1	-1.2
CC(=O)Nc1ccccc1Sc1ccccc1	-1.4	-22.4	31.8*	22.4	-0.8	-2.2
CCS(=O)(=O)NCC(c1cccnc1)N1CCN(c2ccccc2F)CC1 (centres undefined)	0.1	-9.9	-8.7	3.4	-0.8	-2.4
O=C(CSc1n[nH]c(-c2ccccc2)n1)c1ccccc1	0.5	-30.6	0.6	0.6	-0.8	-2.8
CC(C)COC(=O)NCCOC(=O)Nc1cccc(Cl)c1	0.4	70.1*	-1.8	5.9	-1.0	-3.3
CCS(=O)(=O)c1ccc(O)c(N2C(=O)C3C4C=CC(C4)C3C2=O)c1 (centres undefined)	0.1	-18.6	-0.2	-16.5	1.0	-0.3
Cc1cccc(OCCCCc2c(C)n[nH]c2C)c1C	-0.7	112.4*	7.7	11.5	-2.0	-3.1
Cc1ccc(S(=O)(=O)c2nc(-c3ccccc3)oc2NCc2cccnc2)cc1	47.8*	-42.2	-1.9	-1.4	-0.1	-3.6
CC(=O)Nc1ccc(C(=O)n2nc(C)cc2C)cc1	-0.7	5.8	-0.2	5.7	-0.7	-3.5
SMILES	5HT1E ag	S1P1 ag pot	5HT1E antag	5HT1a antag	S1P3 ag	5HT1a ag
Cc1ccc2nc3c(cc(C#N)c(=O)n3CC3CCCO3)c(=O)n2c1 (centres undefined)	-0.2	-18.9	5.0	-6.2	2.1	6.7
COCC(C)NC(=O)C1CC(c2cccc(Br)c2)=NO1 (centres undefined)	0.2	-4.0	1.3	5.8	-0.4	-2.3
Cc1cc(S(=O)(=O)N2CCN(c3ccc(F)cc3)CC2)c(C)s1	-1.5	2.0	15.7	-11.1	-0.2	-2.0
CN(c1cc(=O)n2ccccc2n1)C1CCCCC1	-0.8	2.9	16.1	-2.3	0.1	29.6*
Oc1ccc(CNc2ccccc2)c2cccnc12	0.3	-17.2	-11.0	9.8	-0.2	-1.1
O=C1NCCN1Cc1cccc(Cl)c1	0.2	-1.2	-3.3	4.9	0.2	28.3*
C=CS(=O)(=O)c1ccc(Oc2ccc(S(=O)(=O)C=C)cc2)cc1	-0.6	124.5*	102.8*	105.6*	-0.6	-4.0
Cn1cc(CN2CCN(c3ccccc3)CC2)c2ccccc21	11.9*	.	-8.2	13.3	.	-2.8
CCCCCOC(=O)NCC(O)c1ccccc1 (centres undefined)	-0.7	-37.6	-2.8	-3.5	-0.6	0.7
CCOC(=O)c1[nH]c2ccccc2c1NC(=O)CC	-0.5	1.6	11.3	13.2	-1.5	-0.2
S=C(Nc1ccccn1)c1ccccn1	-0.9	-22.4	33.1*	3.8	-0.6	3.0
CCc1nc(NCC2CCCN2CC)c2nnn(Cc3ccccc3F)c2n1 (centres undefined)	1.9	-4.7	5.2	6.1	0.2	1.6
CSc1nc2ccc(NC(=O)C3CCCO3)cc2s1 (centres undefined)	52.3*	1.8	17.2	6.8	-0.5	-2.3
CCOC(=O)c1[nH]c2c(c1C)C(=O)CC(c1ccco1)C2 (centres undefined)	-0.3	-9.7	74.5*	53.1*	-0.8	-1.2
CCCN(C(=O)c1cccs1)c1nnc(-c2ccncc2)s1	1.1	100.7*	19.9	9.1	-0.9	-0.8
COc1ccc(CCNc2cc(=O)[nH]c(N)n2)cc1	0.3	-43.6	-0.6	1.0	-0.7	-5.5
CC1=C(C(=O)OCc2ccccc2)C(c2ccc(N3CCOCC3)cc2)NC(=O)N1 (centres undefined)	0.2	-26.3	8.1	-4.8	-0.2	-0.3
CCc1nnc(NC(=O)C(C)N2C(=O)C3C4C=CC(C4)C3C2=O)s1 (centres undefined)	-0.5	-4.8	-2.6	3.8	0.0	-7.0
CCC(C(=O)Nc1cnccn1)c1ccccc1 (centres undefined)	17.8*	-2.4	-4.2	-2.7	-0.1	-2.5
CC1=CCC2C(=O)N(c3ccc(Br)cc3C)C(=O)C2C1 (centres undefined)	-0.3	-14.9	-6.6	0.8	-0.9	0.0
